From ChEMBL document CHEMBL4842395, “Design and Synthesis of Oleanolic Acid Trimers to Enhance Inhibition of Influenza Virus Entry” (ACS Med Chem Lett, 2021)
Numbered stars: 1 amine (or outer) side, 2 acyl side, 3 side chain; on linkers, the order of the positions; unused ones are H or OH. Bridge positions count the residues as written; N and C are the ends. Square brackets hold non-standard residues; d marks the D form. Peptide text beside a SMILES is read from it. I, II: the chains in the order shown. X1 = O=C(O)C1(OCCCCC(=O)[*:2])C[C@H](O)[C@@H](N[*:1])[C@H]([C@H](O)[C@H](O)CO)O1; X2 = O=C(NCCCCCCN[*:1])c1cc(C(=O)NCCCCCCN[*:2])cc(C(=O)NCCCCCCN[*:3])c1

Key:
[1] = Cytotoxicity against MDCK cells assessed as reduction in cell viability by CellTiter-Glo assay; assay type: cell-based, Canis lupus familiaris; settings: dog
Procedure, shortened: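 Viability of normal, uninfected MDCK cells measured by CellTiter-Glo. Medium containing 1% DMSO was the negative control. CC50 is the concentration that reduces viability by 50%.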

[2] = test system: Influenza A virus; test: Antiviral activity against Influenza A virus (A/WSN/1933(H1N1)) infected in MDCK cells assessed as suppression of M2 protein expression at early stage of infection measured after 2 hrs post infection by Western blot analysis; assay type: functional
Procedure, shortened: (§1)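 Time-of-addition study in MDCK cells infected with A/WSN/33 (H1N1). Compound was present during one of five windows: 0–10, 0–2, 2–5, 5–8 or 8–10 h, corresponding to entry (0–2 h), replication/translation (2–8 h) and release (8–10 h). M2 and NP protein levels were compared with a DMSO control.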

[3] = test system: Influenza A virus; test: Antiviral activity against Influenza A virus (A/WSN/1933(H1N1)) infected in MDCK cells assessed as inhibition of virus-induced cytopathic effect at 100 uM measured after 40 hrs incubation by inverted microscpic imaging analysis; assay type: functional
Procedure, shortened: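 MDCK cells infected with influenza A/WSN/33 (H1N1), with compounds at 100 μM. Viral CPE judged by direct microscopic observation. DMSO served as the negative control and oseltamivir phosphate as the positive control. Triplicate experiments, with standard deviations.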

[4] = Selectivity index, ratio of CC50 for MDCK cells to IC50 for antiviral activity against Influenza A virus (B/Sichuan/531/2018(Victoria)); assay type: toxicity; settings: dog, read-out: Ratio CC50/IC50
[5] = test system: Influenza B virus; test: Antiviral activity against Influenza B virus (B/Sichuan/531/2018(Victoria)) infected in cells assessed as reduction in infected cells; assay type: functional, organism-based
[6] = test system: Influenza A virus; test: Antiviral activity against Influenza A virus (A/Hong Kong/4801/2014 (H3N2)) infected in cells assessed as reduction in infected cells; assay type: functional, organism-based
[7] = test system: Influenza A virus; test: Antiviral activity against Influenza A virus (A/WSN/1933(H1N1)) infected in MDCK cells assessed as s reduction in virus-induced cytopathic effect after 40 hrs incubation by CellTiter-Glo assay; assay type: functional, organism-based
Procedure, shortened: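 CPE-based dose–response in MDCK cells infected with A/WSN/33 (H1N1), using the CellTiter-Glo viability read-out. Medium with 1% DMSO was the negative control and oseltamivir phosphate the positive control. IC50 is the concentration giving 50% inhibition of virus-induced CPE. Means of duplicate samples from three independent experiments.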

[8] = Selectivity index, ratio of CC50 for MDCK cells to IC50 for antiviral activity against Influenza A virus (A/Hong Kong/4801/2014 (H3N2)); assay type: toxicity; settings: dog, read-out: Ratio CC50/IC50
[9] = test system: Influenza A virus; test: Antiviral activity against Influenza A virus (A/WSN/1933(H1N1)) infected in MDCK cells assessed as suppression of NP protein expression measured after 2 hrs post infection by Western blot analysis; assay type: functional; procedure, shortened: as §1
[10] = target: Hemagglutinin (Influenza A virus (A/Puerto Rico/8/1934(H1N1)), UniProt P03452); test: Binding affinity to CM5 chip immobilized Influenza A virus (A/Michigan/45/2015) (H1N1)) hemagglutin assessed as dissociation constant by surface plasmon resonance assay
[11] = Selectivity ratio of CC50 for MDCK cells to IC50 for Influenza A virus A/WSN/33(H1N1) infected in MDCK cells; assay type: toxicity, cell-based; settings: dog, read-out: Ratio CC50/IC50
Procedure, shortened: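 Selectivity index calculated as CC50 (uninfected MDCK cells, CellTiter-Glo) divided by IC50 (inhibition of A/WSN/33 H1N1-induced CPE in MDCK cells).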

[12] = target: Hemagglutinin (Influenza A virus, UniProt B4URE7); test: Inhibition of CM5 chip immobilized Influenza A virus (A/Viet Nam/1203/2004(H5N1)) HA by SPR method
Sequence of Hemagglutinin (B4URE7 whole entry): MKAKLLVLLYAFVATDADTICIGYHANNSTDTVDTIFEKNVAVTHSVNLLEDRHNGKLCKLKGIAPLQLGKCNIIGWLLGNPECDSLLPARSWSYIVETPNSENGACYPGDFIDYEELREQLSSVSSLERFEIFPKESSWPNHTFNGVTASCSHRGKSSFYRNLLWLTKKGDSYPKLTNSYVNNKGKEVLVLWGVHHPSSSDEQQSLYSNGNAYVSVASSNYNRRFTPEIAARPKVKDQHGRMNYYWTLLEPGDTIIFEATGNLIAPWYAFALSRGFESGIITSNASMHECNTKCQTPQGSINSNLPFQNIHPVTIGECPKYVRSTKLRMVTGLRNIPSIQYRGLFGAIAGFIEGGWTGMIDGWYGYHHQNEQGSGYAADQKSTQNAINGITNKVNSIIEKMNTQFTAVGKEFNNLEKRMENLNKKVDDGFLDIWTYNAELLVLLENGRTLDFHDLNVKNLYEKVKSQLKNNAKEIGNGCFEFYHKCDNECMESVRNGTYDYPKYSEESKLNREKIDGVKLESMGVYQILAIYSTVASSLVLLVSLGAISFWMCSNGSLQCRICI

Sequence of Hemagglutinin (Influenza A virus (A/Puerto Rico/8/1934(H1N1)), UniProt P03452) (P03452 whole entry): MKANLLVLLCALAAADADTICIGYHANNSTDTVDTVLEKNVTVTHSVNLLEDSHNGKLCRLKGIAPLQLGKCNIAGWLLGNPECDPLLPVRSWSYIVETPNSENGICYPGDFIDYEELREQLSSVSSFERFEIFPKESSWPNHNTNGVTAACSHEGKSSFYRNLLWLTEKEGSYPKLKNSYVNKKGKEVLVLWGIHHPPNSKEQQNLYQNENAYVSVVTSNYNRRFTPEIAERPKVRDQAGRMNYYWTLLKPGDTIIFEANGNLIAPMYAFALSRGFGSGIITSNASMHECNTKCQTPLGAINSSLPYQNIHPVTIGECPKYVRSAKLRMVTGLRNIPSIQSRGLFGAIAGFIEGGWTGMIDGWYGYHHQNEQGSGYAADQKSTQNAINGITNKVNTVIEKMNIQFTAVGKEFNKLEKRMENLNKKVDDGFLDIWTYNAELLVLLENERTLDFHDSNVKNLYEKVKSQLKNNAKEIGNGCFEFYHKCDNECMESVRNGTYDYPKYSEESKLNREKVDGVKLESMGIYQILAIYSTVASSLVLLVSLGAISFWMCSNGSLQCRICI

Structure (SMILES) | CC50 [1] [nM] | inhibition (INH) [2] [%] | inhibition at 100 µM [3] [%] | selectivity ratio [4] | IC50 [5] [nM] | IC50 [6] [nM] | IC50 [7] [nM] | selectivity ratio [8] | inhibition (INH) [9] [%] | Kd [10] [nM] | selectivity ratio [11] | Kd [12] [nM]
CC1(C)CC[C@]2(C(=O)NCCCCc3cn(Cc4cc(Cn5cc(CCCCNC(=O)[C@]67CCC(C)(C)C[C@H]6C6=CC[C@@H]8[C@@]9(C)CC[C@H](O)C(C)(C)[C@@H]9CC[C@@]8(C)[C@]6(C)CC7)nn5)cc(Cn5cc(CCCCNC(=O)[C@]67CCC(C)(C)C[C@H]6C6=CC[C@@H]8[C@@]9(C)CC[C@H](O)C(C)(C)[C@@H]9CC[C@@]8(C)[C@]6(C)CC7)nn5)c4)nn3)CC[C@]3(C)C(=CC[C@@H]4[C@@]5(C)CC[C@H](O)C(C)(C)[C@@H]5CC[C@]43C)[C@@H]2C1 | > 100000 | >90 | > 80 | > 53.5 | 1870 | 4580 | 230 | > 21.8 | >90 | 2630 | > 435 | 
CC(=O)N[C@H]1[C@H]([C@H](O)[C@H](O)CO)OC(OCCCCC(=O)NCC(=O)N[C@@H](CO)C(=O)NCC(=O)N[C@@H](CO)C(=O)N[C@@H](C)C(=O)N[C@@H](CO)C(=O)NCC(=O)N[C@@H](CO)C(=O)NCC(=O)NCCCCCCNC(=O)c2cc(C(=O)NCCCCCCNC(=O)CNC(=O)[C@H](CO)NC(=O)CNC(=O)[C@H](CO)NC(=O)[C@H](C)NC(=O)[C@H](CO)NC(=O)CNC(=O)[C@H](CO)NC(=O)CNC(=O)CCCCOC3(C(=O)O)C[C@H](O)[C@@H](NC(C)=O)[C@H]([C@H](O)[C@H](O)CO)O3)cc(C(=O)NCCCCCCNC(=O)CNC(=O)[C@H](CO)NC(=O)CNC(=O)[C@H](CO)NC(=O)[C@H](C)NC(=O)[C@H](CO)NC(=O)CNC(=O)[C@H](CO)NC(=O)CNC(=O)CCCCOC3(C(=O)O)C[C@H](O)[C@@H](NC(C)=O)[C@H]([C@H](O)[C@H](O)CO)O3)c2)(C(=O)O)C[C@@H]1O (some centres not stated) (I: Ac-[X1]GSGSASGSG / II: Ac-[X1]GSGSASGSG / III: Ac-[X1]GSGSASGSG; linker I:C-II:C-III:C via X2) |  |  |  |  |  |  |  |  |  |  |  | 446
